Assay [1] deals with T1, DNA topoisomerase 1 (Homo sapiens) (UniProt P11387).
T1 sequence (whole entry): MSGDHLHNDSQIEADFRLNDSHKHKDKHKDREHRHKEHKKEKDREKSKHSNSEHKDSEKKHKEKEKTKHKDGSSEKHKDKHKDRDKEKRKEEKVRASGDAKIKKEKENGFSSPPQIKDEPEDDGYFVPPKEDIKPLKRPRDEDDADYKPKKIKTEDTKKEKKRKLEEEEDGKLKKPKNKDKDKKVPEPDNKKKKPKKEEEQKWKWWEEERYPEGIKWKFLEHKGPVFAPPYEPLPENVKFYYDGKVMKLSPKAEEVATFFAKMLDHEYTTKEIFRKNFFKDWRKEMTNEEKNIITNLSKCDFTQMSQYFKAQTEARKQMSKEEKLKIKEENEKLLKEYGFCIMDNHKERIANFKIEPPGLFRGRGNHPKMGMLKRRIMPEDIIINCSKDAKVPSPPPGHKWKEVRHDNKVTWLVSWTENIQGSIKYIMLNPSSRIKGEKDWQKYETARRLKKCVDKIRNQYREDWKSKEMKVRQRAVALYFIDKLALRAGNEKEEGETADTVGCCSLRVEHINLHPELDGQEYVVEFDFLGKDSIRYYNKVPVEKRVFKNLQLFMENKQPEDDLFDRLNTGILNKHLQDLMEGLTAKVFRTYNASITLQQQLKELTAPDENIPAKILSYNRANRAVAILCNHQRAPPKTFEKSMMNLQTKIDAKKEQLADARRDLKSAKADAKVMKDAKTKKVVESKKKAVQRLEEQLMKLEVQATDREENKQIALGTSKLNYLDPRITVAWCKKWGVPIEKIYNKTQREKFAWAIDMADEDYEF
Nature of the assay: Inhibition of human recombinant DNA topoisomerase 1 assessed as inhibition of supercoiled pBR322 DNA relaxation at 100 uM after 30 mins by gel electrophoresis. The method, boiled down:
(§1)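 100 ng pBR322 with 0.4 units recombinant human topo I, incubated 30 min at 37 °C in 10 mM Tris-HCl pH 7.9, 150 mM NaCl, 0.1% BSA, 1 mM spermidine, 5% glycerol. Stopped with sarcosyl stop solution. Run on 1% agarose in TAE at 15 V for 7 h, stained with ethidium bromide, bands quantified under UV. Three experiments in triplicate.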

The test system of assay [2] is HeLa. Description: Cytotoxicity against human HeLa cells after 2 days. The settings on record: 48 h. It is filed as functional, cell-based. The method, boiled down:
(§2)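 Cells grown per supplier's instructions, seeded at 2-4 × 10^4 per well and incubated overnight in medium with 10% FBS, 5% CO2, 37 °C. Day 2: medium replaced with graded compound concentrations from DMSO stock (20 mM). Day 4: CCK-8 added for 4 h, absorbance read at 450 nm. Three experiments, each in triplicate, mean ± S.D.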

Assay [3] relates to MDA-MB-231. Nature of the assay: Cytotoxicity against human MDA-MB-231 cells after 2 days. It is filed as functional. The method, boiled down: as §2
Assay [4] deals with HL-60. Nature of the assay: Cytotoxicity against human HL60 cells after 2 days. It is filed as functional, cell-based. The settings on record: HL-60, 48 h. The method, boiled down: as §2
For assay [5], the target named is DNA topoisomerase 2-alpha (Homo sapiens) (UniProt P11388). Nature of the assay: Inhibition of human DNA topoisomerase 2 alpha assessed as inhibition of supercoiled pBR322 DNA relaxation at 100 uM after 30 mins by gel electrophoresis. The method, boiled down: (§3)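 200 ng supercoiled pBR322 with 1 unit human topo IIα, incubated 30 min at 30 °C in 10 mM Tris-HCl pH 7.9, 50 mM NaCl, 5 mM MgCl2, 1 mM EDTA, 1 mM ATP, BSA. Stopped with EDTA. Run on 1% agarose in TAE at 25 V for 4 h, stained with ethidium bromide, supercoiled band quantified under UV. Three experiments in triplicate.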

Assay [6] relates to DU-145. Nature of the assay: Cytotoxicity against human DU145 cells after 2 days. It is filed as functional, cell-based. The settings on record: DU-145, 48 h. The method, boiled down: as §2
Assay [7] concerns HCT-15. Nature of the assay: Cytotoxicity against human HCT15 cells after 2 days. It is filed as functional, cell-based. The settings on record: HCT-15, 48 h. The method, boiled down: as §2
Assay [8] has as its target T1, DNA topoisomerase 1 (Homo sapiens). Description: Inhibition of human recombinant DNA topoisomerase 1 assessed as inhibition of supercoiled pBR322 DNA relaxation at 20 uM after 30 mins by gel electrophoresis. The method, boiled down: as §1
Assay [9] has as its target DNA topoisomerase 2-alpha (Homo sapiens) (UniProt P11388). Description: Inhibition of human DNA topoisomerase 2 alpha assessed as inhibition of supercoiled pBR322 DNA relaxation at 20 uM after 30 mins by gel electrophoresis. The method, boiled down: as §3

pIC50: −log10 of the molar value.

Sequence of DNA topoisomerase 2-alpha (Homo sapiens) (P11388 whole entry): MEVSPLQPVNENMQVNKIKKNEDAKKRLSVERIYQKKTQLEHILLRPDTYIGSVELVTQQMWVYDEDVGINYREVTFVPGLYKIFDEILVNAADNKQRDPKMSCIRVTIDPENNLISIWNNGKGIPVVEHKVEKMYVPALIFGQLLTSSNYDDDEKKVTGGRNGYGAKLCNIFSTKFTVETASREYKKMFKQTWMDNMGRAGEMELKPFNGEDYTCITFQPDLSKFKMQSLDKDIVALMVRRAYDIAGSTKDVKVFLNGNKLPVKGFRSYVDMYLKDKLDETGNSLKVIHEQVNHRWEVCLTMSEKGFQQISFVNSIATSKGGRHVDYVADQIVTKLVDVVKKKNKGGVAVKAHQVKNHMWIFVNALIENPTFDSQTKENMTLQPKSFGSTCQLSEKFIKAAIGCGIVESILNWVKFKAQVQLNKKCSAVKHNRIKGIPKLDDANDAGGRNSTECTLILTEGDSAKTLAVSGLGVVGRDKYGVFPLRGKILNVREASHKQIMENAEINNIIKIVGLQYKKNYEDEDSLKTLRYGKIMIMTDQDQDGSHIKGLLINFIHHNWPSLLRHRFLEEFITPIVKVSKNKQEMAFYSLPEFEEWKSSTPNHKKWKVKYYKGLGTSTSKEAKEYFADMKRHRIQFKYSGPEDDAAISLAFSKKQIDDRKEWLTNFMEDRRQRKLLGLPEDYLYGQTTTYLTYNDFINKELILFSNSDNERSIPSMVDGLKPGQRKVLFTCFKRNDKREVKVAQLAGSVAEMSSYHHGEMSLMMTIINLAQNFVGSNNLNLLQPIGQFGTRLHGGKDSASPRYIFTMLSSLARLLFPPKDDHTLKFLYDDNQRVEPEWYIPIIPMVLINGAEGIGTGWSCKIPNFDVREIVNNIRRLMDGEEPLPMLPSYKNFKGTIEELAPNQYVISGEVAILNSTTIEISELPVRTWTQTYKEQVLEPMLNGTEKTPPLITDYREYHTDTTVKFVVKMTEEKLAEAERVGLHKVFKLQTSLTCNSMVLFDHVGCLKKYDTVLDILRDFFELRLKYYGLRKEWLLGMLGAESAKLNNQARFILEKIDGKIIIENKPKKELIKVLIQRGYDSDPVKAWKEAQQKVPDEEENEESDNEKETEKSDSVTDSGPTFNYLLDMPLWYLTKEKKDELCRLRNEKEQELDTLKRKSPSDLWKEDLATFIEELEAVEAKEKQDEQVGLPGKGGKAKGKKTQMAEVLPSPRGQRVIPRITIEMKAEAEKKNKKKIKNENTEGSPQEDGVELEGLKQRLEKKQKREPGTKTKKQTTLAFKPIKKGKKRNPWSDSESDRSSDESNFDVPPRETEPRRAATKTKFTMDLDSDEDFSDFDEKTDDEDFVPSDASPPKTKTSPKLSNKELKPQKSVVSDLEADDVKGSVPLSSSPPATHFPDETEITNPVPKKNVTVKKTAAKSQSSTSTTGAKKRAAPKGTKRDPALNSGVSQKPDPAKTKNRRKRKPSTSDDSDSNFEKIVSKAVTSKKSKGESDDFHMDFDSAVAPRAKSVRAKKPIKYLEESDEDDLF

For the compound `c1ccc(-c2cc(-c3ccco3)nc3c2COc2ccccc2-3)cc1`, the inhibition in assay [1] is 4.9%; in assay [5], 28.4%. Moreover, the pIC50 is 5.64 in assay [2], 5.85 in assay [4], 7.00 in assay [6] and 6.40 in assay [7]. Also, the IC50 in assay [3] is 0.2 µM.

Take `c1ccc(-c2cc(-c3cccs3)c3c(n2)-c2ccccc2OC3)nc1`: the inhibition in [1] came out at 48.2%; in assay [8], 4.1%; in assay [5], 19.4%. Besides, the pIC50 is 5.21 in [2], 4.86 in assay [4], 4.88 in assay [6] and 4.85 in assay [7]. Also, the IC50 in assay [3] was found to be 2.4 µM.

On to `c1ccc(-c2cc(-c3ccco3)nc3c2COc2ccccc2-3)nc1`, for which the figures for the inhibition in assay [1] and in assay [5] were 11.5% and 2%, respectively.

In assay [3], `COc1cccc2c1C(=O)c1c(O)c3c(c(O)c1C2=O)C[C@@](O)(C(=O)CO)C[C@@H]3O[C@H]1C[C@H](N)[C@H](O)[C@H](C)O1` [DOXORUBICIN] showed an IC50 of 0.4 µM.

Take `c1ccc(-c2cc(-c3cccs3)c3c(n2)-c2ccccc2OC3)cc1`: the inhibition is 0% in assay [1] and 10.8% in assay [5]. The pIC50 in assay [2] is 4.80; in [4], below 4.30; in assay [6], 5.59; in assay [7] it was 5.92. Further, the IC50 in assay [3] was 3.9 µM.

`c1cncc(-c2cc(-c3ccco3)nc3c2COc2ccccc2-3)c1`: the inhibition is 41.6% in assay [1], 15.5% in [8] and 5.6% in assay [5]. For the same compound, the pIC50 in assay [2] is 5.66; in assay [4], 5.74; in assay [6], 5.34; in assay [7] it was 6.22. The compound also registered an IC50 in assay [3] of 1.1 µM.

In the case of `c1ccc(-c2cc(-c3ccccn3)nc3c2COc2ccccc2-3)cc1`, the inhibition turned out to be 3.1% in [1] and 7.2% in assay [5]. The pIC50 was 5.30 in assay [2], 4.84 in assay [4], 5.12 in assay [6] and 4.81 in assay [7]. Besides, the IC50 in assay [3] stood at 11.1 µM.

`c1ccc(-c2cc(-c3cccnc3)c3c(n2)-c2ccccc2OC3)cc1`: the inhibition stood at 0% in [1] and 14% in assay [5].

For the compound `c1ccc(-c2cc(-c3cccs3)nc3c2COc2ccccc2-3)cc1`, the inhibition in assay [1] was determined as 5.5%; in assay [5], 7.5%.

`c1ccc(-c2cc(-c3cccs3)nc3c2COc2ccccc2-3)nc1`: the inhibition amounted to 1.8% in [1] and 8.5% in assay [5].

`c1csc(-c2cc(-c3cccs3)c3c(n2)-c2ccccc2OC3)c1`: the results for the inhibition in assay [1] and in [5] were 0.7% and 7.9%, respectively.

In assay [3], `CC[C@@]1(O)C(=O)OCc2c1cc1n(c2=O)Cc2cc3ccccc3nc2-1` [CAMPTOTHECIN] registered an IC50 of 0.3 µM.

On to `c1ccc(-c2cc(-c3ccccn3)c3c(n2)-c2ccccc2OC3)nc1`, for which the inhibition was found to be 0.6% in assay [1] and 10.7% in assay [5]. Further, the negative logarithm of the IC50 (pIC50) in assay [2] is below 4.30; in [4], 6.70; in assay [6], below 4.30; in [7], 4.64. This compound also registered an IC50 in assay [3] of 4.7 µM.

Consider `c1coc(-c2cc(-c3cccs3)nc3c2COc2ccccc2-3)c1`, for which the inhibition in [1] came out at 9.2%; in [5], 14.1%.

`COc1cc([C@@H]2c3cc4c(cc3[C@@H](O[C@@H]3O[C@@H]5CO[C@@H](C)O[C@H]5[C@H](O)[C@H]3O)[C@H]3COC(=O)[C@H]23)OCO4)cc(OC)c1O` [ETOPOSIDE] displayed an IC50 in assay [3] of 0.7 µM. Moreover, the inhibition in assay [9] is 22.3%.

Regarding `c1ccc(-c2cc(-c3ccco3)c3c(n2)-c2ccccc2OC3)nc1`, the figures for the inhibition in assay [1] and in assay [5] were 4.4% and 23.4%, respectively. Further, the pIC50 in assay [2] is below 4.30; in [4], 4.73; in [6], 4.64; in [7] it was below 4.30. Further, the IC50 in assay [3] stood at 3.3 µM.

Turning to `c1ccc(-c2cc(-c3ccoc3)c3c(n2)-c2ccccc2OC3)cc1`, the results for the inhibition in assay [1] and in [5] were 1.9% and 10.5%, respectively. Further, the pIC50 in assay [2] was 4.40; in assay [4], 5.18; in [6], below 4.30; in assay [7] it was 4.51. This compound also displayed an IC50 in [3] of 10 µM.

Take `c1csc(-c2cc(-c3ccoc3)c3c(n2)-c2ccccc2OC3)c1`: the inhibition in [1] stood at 0%; in [5], 8.4%.

`c1coc(-c2cc(-c3cccs3)c3c(n2)-c2ccccc2OC3)c1`: the values for the inhibition in [1] and in assay [5] were 0% and 6.8%, respectively.

Regarding `c1ccc(-c2cc(-c3cccnc3)c3c(n2)-c2ccccc2OC3)nc1`, the inhibition in assay [1] came to 2.6%; in [5] it was 8.7%. For the same compound, the pIC50 was 5.89 in [2], below 4.30 in assay [4], 5.36 in [6] and 5.48 in assay [7]. The compound further had an IC50 in assay [3] of 7.2 µM.

Turning to `c1ccc(-c2cc(-c3ccccc3)c3c(n2)-c2ccccc2OC3)cc1`, the inhibition was 0% in assay [1] and 15.4% in assay [5]. The pIC50 in assay [2] is 4.85; in [4], 4.73; in assay [6] it was 5.16; in assay [7], 5.29. The IC50 in [3] was 1.8 µM.

Take `c1ccc(-c2cc(-c3ccsc3)nc3c2COc2ccccc2-3)nc1`: the values for the inhibition in assay [1], in assay [9] and in assay [5] were 3.3%, 3.2% and 25.3%, respectively. In addition, the pIC50 in assay [2] was below 4.30; in assay [4], below 4.30; in [6], 5.30; in assay [7] it was 5.08. This compound yielded an IC50 in assay [3] of 25.8 µM.

For `c1coc(-c2cc(-c3ccco3)c3c(n2)-c2ccccc2OC3)c1`, the inhibition was 46.4% in assay [1], 22.9% in assay [8] and 11.6% in assay [5]. For the same compound, the pIC50 in assay [2] was 5.89; in assay [4] it was 5.47; in assay [6], 6.05; in assay [7] it was 6.22. Besides, in assay [3], the IC50 turned out to be 0.6 µM.

For the compound `c1ccc(-c2cc(-c3ccco3)c3c(n2)-c2ccccc2OC3)cc1`, the figures for the inhibition in [1] and in [5] were 0% and 11.5%, respectively. Besides, the pIC50 was 5.85 in [2], 5.14 in assay [4], 4.73 in assay [6] and 4.91 in [7]. In assay [3], this compound yielded an IC50 of 11.6 µM.

Consider `c1ccc(-c2cc(-c3ccccn3)c3c(n2)-c2ccccc2OC3)cc1`, for which the inhibition in [1] turned out to be 0%; in assay [5] it was 8.7%. The pIC50 is 5.55 in assay [2], below 4.30 in assay [4], 5.72 in [6] and 4.92 in [7]. This compound also came in with a half-maximal inhibitory concentration (IC50) in [3] of 1.9 µM.

Regarding `c1ccc(-c2cc(-c3ccsc3)c3c(n2)-c2ccccc2OC3)cc1`, the results for the inhibition in assay [1] and in assay [5] were 3.7% and 17.6%, respectively. For the same compound, the pIC50 in assay [2], in [4], in assay [6] and in assay [7] was below 4.30 each time. The compound further displayed an IC50 in assay [3] of 11.9 µM.

As usually defined, the inhibition is the drop in the measured response relative to a control, in per cent. Broadly, the pIC50 is −log10 of the IC50, conventionally taken in molar units. High values mean a low IC50, low ones a high IC50. As usually defined, the IC50 is the concentration that inhibits the measured activity by half. The low end stands for greater potency in that assay, the high end for weaker potency in that assay.

For the origin of these results see ChEMBL document CHEMBL1806416, “Synthesis of 2,4-diaryl chromenopyridines and evaluation of their topoisomerase I and II inhibitory activity, cytotoxicity, and structure-activity relationship” (Eur J Med Chem, 2011).
